Results from the M2OR odorant receptor database.

How the values were obtained:
Conditions in all cases: stereoisomer not certain
[1] = biological target: T1, UniProt Q8VGX8
T1 sequence (whole entry): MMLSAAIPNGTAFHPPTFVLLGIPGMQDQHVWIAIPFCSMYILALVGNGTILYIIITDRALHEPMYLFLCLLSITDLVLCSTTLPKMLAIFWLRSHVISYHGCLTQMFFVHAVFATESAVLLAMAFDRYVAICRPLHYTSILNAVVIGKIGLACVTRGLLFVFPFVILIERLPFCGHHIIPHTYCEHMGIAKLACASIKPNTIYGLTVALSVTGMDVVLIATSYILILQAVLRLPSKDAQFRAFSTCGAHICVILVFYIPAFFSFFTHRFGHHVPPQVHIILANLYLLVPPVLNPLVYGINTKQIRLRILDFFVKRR
Outline: (§1)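 Transient luciferase assays in mammalian cell lines were common, though methods varied by source. The values come from published papers and their supplementary material, with extra details from the original authors when needed. Responsive refers to a measured signal the original authors judged statistically different from baseline, and non-responsive (inactive) to the remainder.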

[2] = biological target: T2, UniProt Q8VGY6
T2 sequence (whole entry): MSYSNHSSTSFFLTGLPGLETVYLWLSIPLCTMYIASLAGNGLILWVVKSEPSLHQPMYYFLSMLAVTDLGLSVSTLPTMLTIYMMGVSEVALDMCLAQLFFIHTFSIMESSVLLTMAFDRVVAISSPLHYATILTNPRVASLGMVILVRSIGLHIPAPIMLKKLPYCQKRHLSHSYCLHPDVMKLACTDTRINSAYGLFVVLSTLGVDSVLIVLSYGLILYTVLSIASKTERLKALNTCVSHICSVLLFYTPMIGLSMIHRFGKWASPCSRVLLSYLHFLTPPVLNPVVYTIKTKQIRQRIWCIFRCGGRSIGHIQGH
Outline: as §1

[3] = biological target: T3, UniProt Q8VGZ2
T3 sequence (whole entry): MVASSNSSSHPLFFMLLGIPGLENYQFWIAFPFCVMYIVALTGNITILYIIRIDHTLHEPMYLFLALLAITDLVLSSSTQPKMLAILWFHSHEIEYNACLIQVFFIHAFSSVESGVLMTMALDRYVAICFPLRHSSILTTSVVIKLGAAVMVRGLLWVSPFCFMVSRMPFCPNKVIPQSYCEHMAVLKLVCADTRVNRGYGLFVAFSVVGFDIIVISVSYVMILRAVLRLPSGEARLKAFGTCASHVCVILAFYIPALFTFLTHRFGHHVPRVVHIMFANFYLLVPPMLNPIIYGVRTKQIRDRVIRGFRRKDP
Outline: as §1

[4] = biological target: T4, UniProt Q8VGZ7
T4 sequence (whole entry): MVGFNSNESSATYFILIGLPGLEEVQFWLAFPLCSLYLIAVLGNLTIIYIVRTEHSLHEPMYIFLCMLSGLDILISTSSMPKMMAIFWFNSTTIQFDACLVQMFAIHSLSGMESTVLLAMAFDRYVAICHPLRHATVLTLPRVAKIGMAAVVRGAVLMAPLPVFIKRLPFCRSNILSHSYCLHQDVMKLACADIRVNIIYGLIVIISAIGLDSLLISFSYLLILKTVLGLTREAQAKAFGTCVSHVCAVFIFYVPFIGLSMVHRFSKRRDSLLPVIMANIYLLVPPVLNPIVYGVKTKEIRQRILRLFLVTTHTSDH
Outline: as §1

[5] = biological target: T5, UniProt Q8VH10
T5 sequence (whole entry): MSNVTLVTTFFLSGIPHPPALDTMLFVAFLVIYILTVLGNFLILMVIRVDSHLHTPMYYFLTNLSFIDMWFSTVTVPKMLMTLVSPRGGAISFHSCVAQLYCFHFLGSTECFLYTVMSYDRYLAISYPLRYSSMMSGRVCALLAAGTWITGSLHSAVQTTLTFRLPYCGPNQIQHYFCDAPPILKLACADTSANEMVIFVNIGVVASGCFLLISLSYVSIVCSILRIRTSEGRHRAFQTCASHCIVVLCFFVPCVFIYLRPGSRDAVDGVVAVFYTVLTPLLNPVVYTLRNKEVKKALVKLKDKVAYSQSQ
Outline: as §1

[6] = biological target: T6, UniProt Q8VH16
T6 sequence (whole entry): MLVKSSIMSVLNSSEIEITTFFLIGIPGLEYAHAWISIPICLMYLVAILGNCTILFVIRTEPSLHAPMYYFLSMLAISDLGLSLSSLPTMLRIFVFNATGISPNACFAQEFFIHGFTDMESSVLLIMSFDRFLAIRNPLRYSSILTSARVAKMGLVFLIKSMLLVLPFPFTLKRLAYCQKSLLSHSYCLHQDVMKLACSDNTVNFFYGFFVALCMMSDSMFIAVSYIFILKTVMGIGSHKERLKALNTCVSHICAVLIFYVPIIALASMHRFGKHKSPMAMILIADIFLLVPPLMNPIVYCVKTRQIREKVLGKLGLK
Outline: as §1

[7] = biological target: T7, UniProt Q8VH20
T7 sequence (whole entry): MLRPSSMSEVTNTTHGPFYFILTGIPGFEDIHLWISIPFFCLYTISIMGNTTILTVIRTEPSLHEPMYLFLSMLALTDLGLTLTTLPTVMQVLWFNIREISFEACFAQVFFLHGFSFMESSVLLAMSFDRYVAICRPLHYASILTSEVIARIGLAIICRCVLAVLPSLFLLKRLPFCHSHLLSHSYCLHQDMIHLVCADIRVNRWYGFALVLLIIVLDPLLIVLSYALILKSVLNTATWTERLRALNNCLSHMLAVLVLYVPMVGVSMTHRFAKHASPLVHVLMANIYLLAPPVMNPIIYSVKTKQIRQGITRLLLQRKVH
Outline: as §1

[8] = biological target: T8, UniProt Q8VH21
T8 sequence (whole entry): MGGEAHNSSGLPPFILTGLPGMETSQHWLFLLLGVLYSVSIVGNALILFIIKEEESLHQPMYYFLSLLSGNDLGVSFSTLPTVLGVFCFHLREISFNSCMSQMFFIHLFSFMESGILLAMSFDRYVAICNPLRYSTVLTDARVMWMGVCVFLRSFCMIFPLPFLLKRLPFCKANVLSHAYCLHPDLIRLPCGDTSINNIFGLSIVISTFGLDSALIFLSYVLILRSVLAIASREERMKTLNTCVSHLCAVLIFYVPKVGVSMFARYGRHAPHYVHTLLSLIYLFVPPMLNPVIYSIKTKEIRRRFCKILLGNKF
Outline: as §1

[9] = biological target: T9, UniProt Q924H8
T9 sequence (whole entry): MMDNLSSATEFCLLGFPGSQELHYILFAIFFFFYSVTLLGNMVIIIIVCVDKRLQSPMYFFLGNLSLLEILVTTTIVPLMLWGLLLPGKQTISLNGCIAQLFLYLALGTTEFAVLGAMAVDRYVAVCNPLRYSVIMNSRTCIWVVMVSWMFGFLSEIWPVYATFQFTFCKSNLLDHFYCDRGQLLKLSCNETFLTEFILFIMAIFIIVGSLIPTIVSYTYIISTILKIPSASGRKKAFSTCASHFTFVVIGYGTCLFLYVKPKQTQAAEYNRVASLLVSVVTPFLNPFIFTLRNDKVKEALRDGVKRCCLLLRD
Outline: as §1

[10] = biological target: T10, UniProt Q9EPN9
T10 sequence (whole entry): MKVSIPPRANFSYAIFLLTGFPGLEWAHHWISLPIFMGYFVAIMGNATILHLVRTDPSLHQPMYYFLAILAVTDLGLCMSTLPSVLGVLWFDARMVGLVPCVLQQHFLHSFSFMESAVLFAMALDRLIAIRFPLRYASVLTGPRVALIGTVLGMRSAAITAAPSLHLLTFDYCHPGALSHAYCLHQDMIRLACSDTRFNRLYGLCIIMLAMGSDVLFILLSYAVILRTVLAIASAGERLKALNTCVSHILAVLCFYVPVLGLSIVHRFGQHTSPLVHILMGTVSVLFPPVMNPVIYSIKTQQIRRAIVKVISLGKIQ
Outline: as §1

[11] = biological target: UniProt Q9R0K2
Chain of UniProt Q9R0K2 (Q9R0K2 as listed by the source): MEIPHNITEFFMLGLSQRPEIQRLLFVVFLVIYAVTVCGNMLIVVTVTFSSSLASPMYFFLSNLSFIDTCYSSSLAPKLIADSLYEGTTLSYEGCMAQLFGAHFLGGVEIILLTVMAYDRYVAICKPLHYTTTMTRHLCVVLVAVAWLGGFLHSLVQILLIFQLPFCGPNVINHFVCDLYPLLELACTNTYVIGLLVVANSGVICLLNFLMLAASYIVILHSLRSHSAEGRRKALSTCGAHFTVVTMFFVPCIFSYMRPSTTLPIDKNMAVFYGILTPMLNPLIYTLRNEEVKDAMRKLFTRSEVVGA
Outline: as §1

[12] = biological target: T11, UniProt Q9WU86
T11 sequence (whole entry): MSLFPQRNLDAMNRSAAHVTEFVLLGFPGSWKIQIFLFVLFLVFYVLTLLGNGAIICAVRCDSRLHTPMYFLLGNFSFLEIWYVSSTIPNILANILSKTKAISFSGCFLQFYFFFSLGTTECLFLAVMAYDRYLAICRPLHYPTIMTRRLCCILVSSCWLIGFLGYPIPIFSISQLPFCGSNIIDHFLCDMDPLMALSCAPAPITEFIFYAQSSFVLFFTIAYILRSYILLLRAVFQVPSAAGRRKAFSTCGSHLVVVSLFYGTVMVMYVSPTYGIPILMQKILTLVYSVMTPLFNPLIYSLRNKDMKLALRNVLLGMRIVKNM
Outline: as §1

[13] = biological target: T12, UniProt Q8VH18
T12 sequence (whole entry): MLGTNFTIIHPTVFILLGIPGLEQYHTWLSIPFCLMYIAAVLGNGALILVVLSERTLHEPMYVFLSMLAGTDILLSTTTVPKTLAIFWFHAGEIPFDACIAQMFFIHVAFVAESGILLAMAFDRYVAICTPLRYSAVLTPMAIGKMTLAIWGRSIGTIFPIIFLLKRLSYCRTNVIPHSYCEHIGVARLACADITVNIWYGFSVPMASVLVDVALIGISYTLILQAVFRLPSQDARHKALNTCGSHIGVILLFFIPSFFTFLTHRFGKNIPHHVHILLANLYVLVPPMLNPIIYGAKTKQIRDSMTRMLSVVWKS
Outline: as §1

[14] = biological target: T13, UniProt Q924X8
T13 sequence (whole entry): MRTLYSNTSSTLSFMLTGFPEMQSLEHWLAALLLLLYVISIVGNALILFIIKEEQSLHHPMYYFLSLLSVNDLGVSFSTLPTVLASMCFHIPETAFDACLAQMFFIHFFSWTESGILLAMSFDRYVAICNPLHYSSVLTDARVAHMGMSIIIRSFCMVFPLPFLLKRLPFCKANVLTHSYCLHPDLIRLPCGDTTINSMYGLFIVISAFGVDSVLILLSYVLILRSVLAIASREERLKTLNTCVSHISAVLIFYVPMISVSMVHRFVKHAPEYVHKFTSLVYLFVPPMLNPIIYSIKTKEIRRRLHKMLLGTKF
Outline: as §1

[15] = biological target: T14, UniProt Q99NH4
T14 sequence (whole entry): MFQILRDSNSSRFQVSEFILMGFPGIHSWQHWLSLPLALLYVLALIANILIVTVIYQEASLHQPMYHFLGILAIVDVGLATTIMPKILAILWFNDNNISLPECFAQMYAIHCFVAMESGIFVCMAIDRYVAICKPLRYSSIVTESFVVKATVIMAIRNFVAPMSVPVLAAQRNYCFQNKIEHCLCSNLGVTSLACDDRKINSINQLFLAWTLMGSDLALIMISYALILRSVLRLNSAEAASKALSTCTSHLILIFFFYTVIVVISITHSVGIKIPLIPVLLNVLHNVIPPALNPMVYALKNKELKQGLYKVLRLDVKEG
Outline: as §1

[16] = biological target: T15, UniProt Q9WU94
T15 sequence (whole entry): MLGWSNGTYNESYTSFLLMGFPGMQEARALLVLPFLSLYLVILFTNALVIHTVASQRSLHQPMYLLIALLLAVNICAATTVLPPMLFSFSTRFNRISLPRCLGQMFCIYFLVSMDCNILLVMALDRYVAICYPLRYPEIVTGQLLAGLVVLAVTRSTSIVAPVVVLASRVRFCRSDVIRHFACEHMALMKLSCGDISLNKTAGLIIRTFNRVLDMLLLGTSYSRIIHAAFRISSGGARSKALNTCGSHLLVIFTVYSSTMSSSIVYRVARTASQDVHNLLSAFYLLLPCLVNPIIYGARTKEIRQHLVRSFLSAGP
Outline: as §1

[17] = biological target: T16, UniProt Q9WVD7
T16 sequence (whole entry): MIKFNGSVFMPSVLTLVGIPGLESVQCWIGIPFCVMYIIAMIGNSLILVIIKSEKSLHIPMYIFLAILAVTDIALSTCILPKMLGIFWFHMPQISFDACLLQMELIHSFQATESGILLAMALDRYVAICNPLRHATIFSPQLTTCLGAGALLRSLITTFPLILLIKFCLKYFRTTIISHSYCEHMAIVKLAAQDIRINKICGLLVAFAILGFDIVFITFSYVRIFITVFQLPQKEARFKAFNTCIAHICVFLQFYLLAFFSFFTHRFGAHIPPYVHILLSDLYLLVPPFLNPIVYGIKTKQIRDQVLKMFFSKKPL
Outline: as §1

Measured: odorant receptor agonist call;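 further: active if original authors judged signal statistically different from baseline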

CCCCOC=O
inactive: [1] | [2] | [3] | [4] | [5] | [6] | [7] | [8] | [9] | [10] | [11] | [12]

CC(C)=CCCC(C)CCO (configuration not stated)
inactive: [1] | [2] | [3] | [4] | [5] | [6] | [7] | [8] | [9] | [10] | [11] | [12]

CCCCCCC(C=O)=Cc1ccccc1
inactive: [3] | [4] | [6] | [7] | [8]

O=C(O)CCCCBr
inactive: [1] | [13] | [15] | [16] | [17]
active: [14]

CCCCCC(=Cc1ccccc1)C(OC)OC
inactive: [3] | [4] | [6] | [7] | [8] | [9]

CCCCOC(=O)C(C)OC(=O)CCC (configuration not stated)
inactive: [1] | [2] | [3] | [4] | [5] | [7] | [10] | [11] | [12]

CC(=O)OCc1ccc2c(c1)OCO2
inactive: [3] | [4] | [6] | [7] | [8] | [9]

CCOC(=O)CC(C)C
inactive: [3] | [4] | [6] | [7] | [8] | [9]
